Measured values gathered from unrelated publications.
Compare with care: the assays were run in different laboratories.
MET: Hepatocyte growth factor receptor (MET, Homo sapiens, UniProt P08581)
MET Y1235D: Hepatocyte growth factor receptor (MET, Homo sapiens, UniProt P08581, Y1235D)
MET D1228H: Hepatocyte growth factor receptor (MET, Homo sapiens, UniProt P08581, D1228H)
MET M1250T: Hepatocyte growth factor receptor (MET, Homo sapiens, UniProt P08581, M1250T)

Structure (SMILES)	target	test	conditions	measurement	result
N#CCCc1ccc2c(c1)-c1[nH]c3ccc([N+](=O)[O-])cc3c1CC(=O)N2	MET	cell-free assay	0.5 µM	remaining signal	119%
CC(C)CC(=O)N1CCc2nc(-c3ccc(Br)cc3)nc(N(C)Cc3ccccc3)c2C1	MET	cell-free assay, competition with immobilised ligand	0.1 µM	remaining binding	99%
CN(c1nccc(-c2cnn3ncccc23)n1)C1CC1	MET Y1235D	binding	1 µM	remaining binding	100%
Cc1ccc(NC(=O)c2ccc(C)c(C(F)(F)F)c2)cc1C#Cc1nn(C2CCC(O)CC2)c2ncnc(N)c12 (stereo not shown)	Hepatocyte growth factor receptor (MET, Homo sapiens, UniProt P08581, Y1230C)	cell-free assay	10 µM	remaining signal	139%
COc1cc2ncnc(Nc3ccc(F)c(Cl)c3)c2cc1OCCCN1CCOCC1	MET	cell-free assay	0.5 µM	remaining signal	92.4%
N[C@@H]1CCN(c2nccc(-c3cnn4ncccc34)n2)C1	MET Y1235D	binding	1 µM	remaining binding	100%
CC/C(=N\NC(=O)NCc1cccc(O)c1)c1ccc(O)c(C)c1O	MET D1228H	enzyme activity, inhibitor	0.1 µM	inhibition	-2.8%
F[C@@H]1CCN(c2nccc(-c3cnn4ncccc34)n2)C1	MET	binding	1 µM	remaining binding	90%
O=C(O)c1cc(-c2ccc(C3CCNCC3)cc2)c2ccc(-c3ccc(C(F)(F)F)cc3)cc2c1	MET Y1235D	cell-free assay, competition with immobilised ligand	1 µM	remaining binding	100%
Cc1cnn2ncc(-c3ccnc(N(C)C)n3)c2c1	MET Y1235D	binding	1 µM	remaining binding	87%
CNC(=O)c1cc2c(Oc3ccc(NC(=O)C4(C(=O)Nc5ccc(F)cc5)CC4)cc3)ccnc2cc1OC	Hepatocyte growth factor receptor (MET, Homo sapiens, UniProt P08581, Y1230D)	enzyme activity, inhibitor, radiometric	1 µM	inhibition	100%
CN(C)c1ncc(F)c(-c2cnn3ncccc23)n1	MET Y1235D	binding	1 µM	remaining binding	100%
Cc1nccc(COC(=O)N2C[C@@H]3[C@@H](CNC(=O)c4ccc5[nH]nnc5c4)[C@@H]3C2)n1	MET Y1235D	cell-free assay, competition with immobilised ligand	1 µM	remaining binding	92%
Cc1cnc(NC2CCOCC2)nc1-n1cnc(C(=O)NC(CN)c2cc(F)cc(Cl)c2)c1 (stereo not shown)	MET D1228H	enzyme activity, inhibitor, radiometric	1 µM	remaining activity	98%
CC(C)(O)[C@H]1CC[C@H](Nc2ccc3ncc(-c4cccc(C(F)(F)F)c4)n3n2)CC1	MET	enzyme activity, inhibitor	1 µM	remaining activity	99.8%
Oc1ccc(-c2nc(-c3ccncc3)c(-c3ccc(F)cc3)[nH]2)cc1	MET	cell-free assay	0.5 µM	remaining signal	94.4%

Structure (SMILES)	target	test	conditions	measurement	result
Cc1ccc(C(=O)Nc2ccc(CN3CCN(C)CC3)c(C(F)(F)F)c2)cc1C#Cc1cnc2cccnn12	MET	cell-free assay	23.5 nM	remaining signal	92%
O=C(Nc1cnn(-c2csc(C(=O)NC3COC3)c2)c1)Nc1c(F)cccc1Cl	MET	enzyme activity, inhibitor	5 µM	remaining activity	86.1%
O=C(NC[C@@H]1[C@H]2CN(C(=O)OCc3cc(C(F)(F)F)cc(C(F)(F)F)c3)C[C@@H]12)c1ccc2[nH]nnc2c1	MET M1250T	cell-free assay, competition with immobilised ligand	1 µM	remaining binding	100%
COc1ccnn2ncc(-c3ccnc(N(C)C)n3)c12	MET M1250T	binding	1 µM	remaining binding	100%
CN(C)C(=O)Cn1cc(-c2nc(C3(c4ccc(-c5cnc(N)nc5)cc4)CC3)no2)cn1	MET	cell-free assay, competition with immobilised ligand	1 µM	remaining binding	73%
CC(C)(C)c1nc2c(s1)c1nc(N)ncc1c1ccc(NS(=O)(=O)c3c(F)cccc3F)c(F)c12	MET	enzyme activity, inhibitor, radiometric	1 µM	remaining activity	90%
Cc1ccc(C(=O)NCc2ccsc2)cc1C#Cc1cn(C(C)C)c2ncnc(N)c12	MET	enzyme activity, inhibitor	1 µM	activity vs control	86%
C[C@H]1CCN(c2nccc(-c3cnn4ncccc34)n2)C1	MET M1250T	binding	1 µM	remaining binding	50%
O=C(N[C@H]1CCCCC/C=C\C2C[C@@]2(C(=O)O)NC(=O)[C@@H]2C[C@@H](Oc3ccncc3)CN2C1=O)OC1CCCC1 (stereo partly shown)	MET M1250T	cell-free assay, competition with immobilised ligand	1 µM	remaining binding	92%
Nc1ncnc2occ(-c3ccc(NC(=O)Nc4cc(C(F)(F)F)ccc4F)cc3)c12	MET M1250T	cell-free assay	20 µM	remaining signal	4.1%
NS(=O)(=O)c1cc(NC(=O)Cc2ccccc2)ccc1Oc1cccc(Cl)c1	MET	cell-free assay, competition with immobilised ligand	1 µM	remaining binding	91%
CCN(CC)CCNC(=O)c1c(C)[nH]c(/C=C2\C(=O)Nc3ccc(F)cc32)c1C	MET	cell-free assay	0.5 µM	remaining signal	91%
CN(CCCC(F)(F)F)c1nccc(-c2cnn3ncccc23)n1	MET M1250T	binding	1 µM	remaining binding	100%
CCCOc1ccc([C@@H]2[C@@H](C(=O)O)[C@H](c3ccc4c(c3)OCO4)CN2CC(=O)Nc2c(CC)cccc2CC)cc1	MET M1250T	cell-free assay, competition with immobilised ligand	1 µM	remaining binding	81%
Cc1cc(NC(=O)c2cccc3cc(-c4cccc5[nH]nc(N)c45)ccc23)ccc1F	Hepatocyte growth factor receptor (MET, Homo sapiens, UniProt P08581, Y1230H)	enzyme activity, inhibitor	0.1 µM	activity vs control	106%
